Assay results as given in ChEMBL document CHEMBL5058577, “EUbOPEN Chemogenomics Library 2 (Multiplex)” (2022).

Key:
[1] = system: U2OS; assay: Multiplex assay against U2OS; format: toxicity, cell-based; details: human
Procedure, shortened: (§1)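 Hoechst33342, BioTracker Green Microtubule Cytoskeleton Dye, MitoTracker Red and Annexin V Alexa Fluor 680 were added to live cells at seeding, and imaging on a CQ1 microscope at 37°C and 5% CO2 followed compound addition. Gating by CellPathfinder machine learning separated cells into Hoechst high-intensity objects or normal cells, then normal cells into healthy, pyknosed or fragmented nuclei, then pyknosed cells into mitotic or apoptotic. Per cents of healthy-nucleus cells are reported for the tubulin, mitochondrial-mass and membrane-permeability phenotypes.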

[2] = system: HEK-293T; assay: Multiplex assay against HEK293T; format: toxicity, cell-based; details: human; procedure, shortened: as §1
[3] = 12 h, 1 µM, compound concentration 1 uM, replicate 1
[4] = 12 h, 1 µM, compound concentration 1 uM, replicate 2
[5] = 12 h, 10 µM, compound concentration 10 uM, replicate 1
[6] = 12 h, 10 µM, compound concentration 10 uM, replicate 2
[7] = 24 h, 1 µM, compound concentration 1 uM, replicate 1
[8] = 24 h, 1 µM, compound concentration 1 uM, replicate 2
[9] = 24 h, 10 µM, compound concentration 10 uM, replicate 1
[10] = 24 h, 10 µM, compound concentration 10 uM, replicate 2
[11] = 48 h, 1 µM, compound concentration 1 uM, replicate 1
[12] = 48 h, 1 µM, compound concentration 1 uM, replicate 2
[13] = 48 h, 10 µM, compound concentration 10 uM, replicate 1
[14] = 48 h, 10 µM, compound concentration 10 uM, replicate 2

Cc1ccc(-c2ccc(F)cc2COc2ccc(CCC(=O)O)cc2)cc1
Population Apoptotic (%) [1, 3]: 75%
Population Fragmented Nuclei (%) [1, 3]: 22%
Population Healthy Nuclei (%) [1, 3]: 71%
Population Mitotic Cells (%) [1, 3]: 25%
Population Normal (%) [1, 3]: 97%
Population Pyknosed Nuclei (%) [1, 3]: 5%
Total Cell Count [1, 3]: 277
Population Apoptotic (%) [1, 4]: 100%
Population Fragmented Nuclei (%) [1, 4]: 17%
Population Healthy Nuclei (%) [1, 4]: 74%
Population Mitotic Cells (%) [1, 4]: 0%
Population Pyknosed Nuclei (%) [1, 4]: 8%
Total Cell Count [1, 4]: 135
Population Apoptotic (%) [1, 5]: 75%
Population Fragmented Nuclei (%) [1, 5]: 31%
Population Healthy Nuclei (%) [1, 5]: 61%
Population Mitotic Cells (%) [1, 5]: 25%
Population Normal (%) [1, 5]: 98%
Population Pyknosed Nuclei (%) [1, 5]: 6%
Total Cell Count [1, 5]: 238
Population Apoptotic (%) [1, 6]: 83%
Population Fragmented Nuclei (%) [1, 6]: 14%
Population Healthy Nuclei (%) [1, 6]: 75%
Population Mitotic Cells (%) [1, 6]: 16%
Population Normal (%) [1, 6]: 97%
Population Pyknosed Nuclei (%) [1, 6]: 10%
Total Cell Count [1, 6]: 123
Population Apoptotic (%) [1, 7]: 90%
Population Fragmented Nuclei (%) [1, 7]: 21%
Population Healthy Nuclei (%) [1, 7]: 69%
Population Mitotic Cells (%) [1, 7]: 10%
Population Normal (%) [1, 7]: 97%
Population Pyknosed Nuclei (%) [1, 7]: 9%
Total Cell Count [1, 7]: 340
Population Apoptotic (%) [1, 8]: 100%
Population Fragmented Nuclei (%) [1, 8]: 20%
Population Healthy Nuclei (%) [1, 8]: 70%
Population Mitotic Cells (%) [1, 8]: 0%
Population Normal (%) [1, 8]: 98%
Population Pyknosed Nuclei (%) [1, 8]: 8%
Total Cell Count [1, 8]: 175
Population Apoptotic (%) [1, 9]: 94%
Population Fragmented Nuclei (%) [1, 9]: 26%
Population Healthy Nuclei (%) [1, 9]: 67%
Population Mitotic Cells (%) [1, 9]: 5%
Population Normal (%) [1, 9]: 98%
Population Pyknosed Nuclei (%) [1, 9]: 5%
Total Cell Count [1, 9]: 295
Population Apoptotic (%) [1, 10]: 93%
Population Fragmented Nuclei (%) [1, 10]: 22%
Population Mitotic Cells (%) [1, 10]: 6%
Population Normal (%) [1, 10]: 97%
Population Pyknosed Nuclei (%) [1, 10]: 9%
Total Cell Count [1, 10]: 160
Population Apoptotic (%) [1, 11]: 89%
Population Fragmented Nuclei (%) [1, 11]: 17%
Population Healthy Nuclei (%) [1, 11]: 74%
Population Mitotic Cells (%) [1, 11]: 10%
Population Normal (%) [1, 11]: 97%
Population Pyknosed Nuclei (%) [1, 11]: 8%
Total Cell Count [1, 11]: 487
Population Apoptotic (%) [1, 12]: 95%
Population Fragmented Nuclei (%) [1, 12]: 15%
Population Healthy Nuclei (%) [1, 12]: 75%
Population Mitotic Cells (%) [1, 12]: 5%
Total Cell Count [1, 12]: 242
Population Apoptotic (%) [1, 13]: 87%
Population Fragmented Nuclei (%) [1, 13]: 21%
Population Healthy Nuclei (%) [1, 13]: 70%
Population Mitotic Cells (%) [1, 13]: 12%
Population Normal (%) [1, 13]: 97%
Population Pyknosed Nuclei (%) [1, 13]: 7%
Total Cell Count [1, 13]: 421
Population Apoptotic (%) [1, 14]: 88%
Population Fragmented Nuclei (%) [1, 14]: 16%
Population Healthy Nuclei (%) [1, 14]: 72%
Population Mitotic Cells (%) [1, 14]: 11%
Population Normal (%) [1, 14]: 98%
Total Cell Count [1, 14]: 236
Population Apoptotic (%) [2, 3]: 42%
Population Fragmented Nuclei (%) [2, 3]: 6%
Population Healthy Nuclei (%) [2, 3]: 82%
Population Hoechst High Intensity Objects (%) [2, 3]: 9%
Population Mitochondria Different-Phenotype (%) [2, 3]: 36%
Population Mitotic Cells (%) [2, 3]: 57%
Population Normal (%) [2, 3]: 90%
Population Tubulin-Different-Phenotype (%) [2, 3]: 18%
Total Cell Count [2, 3]: 465
Population Apoptotic (%) [2, 4]: 33%
Population Healthy Nuclei (%) [2, 4]: 77%
Population Mitochondria Different-Phenotype (%) [2, 4]: 50%
Population Mitotic Cells (%) [2, 4]: 66%
Population Pyknosed Nuclei (%) [2, 4]: 15%
Total Cell Count [2, 4]: 324
Population Apoptotic (%) [2, 5]: 32%
Population Fragmented Nuclei (%) [2, 5]: 10%
Population Healthy Nuclei (%) [2, 5]: 79%
Population Hoechst High Intensity Objects (%) [2, 5]: 7%
Population Mitochondria Different-Phenotype (%) [2, 5]: 46%
Population Mitotic Cells (%) [2, 5]: 67%
Population Normal (%) [2, 5]: 92%
Population Pyknosed Nuclei (%) [2, 5]: 10%
Population Tubulin-Different-Phenotype (%) [2, 5]: 33%
Total Cell Count [2, 5]: 329
Population Apoptotic (%) [2, 6]: 42%
Population Fragmented Nuclei (%) [2, 6]: 7%
Population Healthy Nuclei (%) [2, 6]: 83%
Population Hoechst High Intensity Objects (%) [2, 6]: 6%
Population Mitochondria Different-Phenotype (%) [2, 6]: 58%
Population Mitotic Cells (%) [2, 6]: 57%
Population Normal (%) [2, 6]: 93%
Population Pyknosed Nuclei (%) [2, 6]: 9%
Population Tubulin-Different-Phenotype (%) [2, 6]: 15%
Total Cell Count [2, 6]: 396
Population Apoptotic (%) [2, 7]: 16%
Population Fragmented Nuclei (%) [2, 7]: 10%
Population Healthy Nuclei (%) [2, 7]: 82%
Population Hoechst High Intensity Objects (%) [2, 7]: 3%
Population Mitochondria Different-Phenotype (%) [2, 7]: 16%
Population Mitotic Cells (%) [2, 7]: 84%
Population Normal (%) [2, 7]: 96%
Population Pyknosed Nuclei (%) [2, 7]: 7%
Population Tubulin-Different-Phenotype (%) [2, 7]: 10%
Total Cell Count [2, 7]: 688
Population Apoptotic (%) [2, 8]: 52%
Population Fragmented Nuclei (%) [2, 8]: 9%
Population Healthy Nuclei (%) [2, 8]: 80%
Population Hoechst High Intensity Objects (%) [2, 8]: 7%
Population Mitochondria Different-Phenotype (%) [2, 8]: 33%
Population Mitotic Cells (%) [2, 8]: 47%
Population Normal (%) [2, 8]: 92%
Population Pyknosed Nuclei (%) [2, 8]: 9%
Population Tubulin-Different-Phenotype (%) [2, 8]: 13%
Total Cell Count [2, 8]: 445
Population Apoptotic (%) [2, 9]: 36%
Population Fragmented Nuclei (%) [2, 9]: 11%
Population Healthy Nuclei (%) [2, 9]: 76%
Population Hoechst High Intensity Objects (%) [2, 9]: 5%
Population Mitochondria Different-Phenotype (%) [2, 9]: 30%
Population Mitotic Cells (%) [2, 9]: 63%
Population Normal (%) [2, 9]: 94%
Population Tubulin-Different-Phenotype (%) [2, 9]: 18%
Total Cell Count [2, 9]: 397
Population Apoptotic (%) [2, 10]: 51%
Population Fragmented Nuclei (%) [2, 10]: 6%
Population Healthy Nuclei (%) [2, 10]: 87%
Population Hoechst High Intensity Objects (%) [2, 10]: 3%
Population Mitochondria Different-Phenotype (%) [2, 10]: 37%
Population Mitotic Cells (%) [2, 10]: 48%
Population Normal (%) [2, 10]: 96%
Population Pyknosed Nuclei (%) [2, 10]: 6%
Population Tubulin-Different-Phenotype (%) [2, 10]: 13%
Total Cell Count [2, 10]: 461
Population Apoptotic (%) [2, 11]: 17%
Population Fragmented Nuclei (%) [2, 11]: 15%
Population Healthy Nuclei (%) [2, 11]: 79%
Population Hoechst High Intensity Objects (%) [2, 11]: 1%
Population Mitochondria Different-Phenotype (%) [2, 11]: 7%
Population Mitotic Cells (%) [2, 11]: 82%
Population Normal (%) [2, 11]: 98%
Population Pyknosed Nuclei (%) [2, 11]: 5%
Population Tubulin-Different-Phenotype (%) [2, 11]: 8%
Total Cell Count [2, 11]: 1149
Population Apoptotic (%) [2, 12]: 36%
Population Fragmented Nuclei (%) [2, 12]: 14%
Population Healthy Nuclei (%) [2, 12]: 77%
Population Mitochondria Different-Phenotype (%) [2, 12]: 18%
Population Mitotic Cells (%) [2, 12]: 63%
Population Normal (%) [2, 12]: 97%
Population Pyknosed Nuclei (%) [2, 12]: 8%
Population Tubulin-Different-Phenotype (%) [2, 12]: 9%
Total Cell Count [2, 12]: 631
Population Apoptotic (%) [2, 13]: 24%
Population Fragmented Nuclei (%) [2, 13]: 12%
Population Healthy Nuclei (%) [2, 13]: 78%
Population Mitochondria Different-Phenotype (%) [2, 13]: 17%
Population Mitotic Cells (%) [2, 13]: 75%
Population Normal (%) [2, 13]: 97%
Population Pyknosed Nuclei (%) [2, 13]: 8%
Population Tubulin-Different-Phenotype (%) [2, 13]: 9%
Total Cell Count [2, 13]: 713
Population Apoptotic (%) [2, 14]: 31%
Population Fragmented Nuclei (%) [2, 14]: 15%
Population Healthy Nuclei (%) [2, 14]: 79%
Population Hoechst High Intensity Objects (%) [2, 14]: 4%
Population Mitochondria Different-Phenotype (%) [2, 14]: 16%
Population Mitotic Cells (%) [2, 14]: 68%
Population Normal (%) [2, 14]: 95%
Population Pyknosed Nuclei (%) [2, 14]: 5%
Population Tubulin-Different-Phenotype (%) [2, 14]: 8%
Total Cell Count [2, 14]: 702
